Compounds with a hit are over-represented: about 3.5% of the library has one in this group of screens.
Ecoli rRNA inh: reduced GFP signal of wild-type E. coli, primary screen, bacterial rRNA inhibitor project, GFP/RFP fluorescence, OD600, single point. E. coli WT GFP vs humanized-ribosome RFP mutants, 24 h; hits give low values; DMSO median 0, no signal -100. GFP signal change (wild-type ribosome), % (test concentration not listed). 1.6% of 350,000 active;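 active = significant combined selectivity score with lowered wild-type GFP, culture density cut under 30%, mutant RFP and density less affected; inactive = any of these conditions unmet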
FGF22 binding-1: binders of human FGF22 protein, primary screen, FGF22 synaptogenesis inhibitor project, biophysical, thermal shift, single point | recombinant FGF22 thermal shift, SYPRO orange fluorescence; percent of sucrose octasulfate shift, DMSO zero | AID 651658, 2012 | Fibroblast growth factor 22 (Homo sapiens), Q9HCT0 | activity (Tm shift, normalised), % at 9.99 µM | 1.5% of 340,000 active;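 active = mean Tm shift, scaled 0 neutral to 100 positive control, at about 1.3% or above, every replicate too, limit read from the data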
HIV Env fusion: inhibitors of HIV-1 Env-driven cell-cell fusion, primary screen, HeLa-JRFL effector, CEM21 target cells, luciferase; AID 651610, 2012; inhibition, % at 12.3 µM; 1.1% of 360,000 active;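 active = mean replicate inhibition score of at least 50 and every replicate individually at or above 50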
PGC1a acetyl inh: inhibitors of PGC1a acetylation signal, primary screen, cell-based, U2OS, AlphaScreen, inhibitor mode; AlphaScreen anti-acetyl-lysine; with virally co-expressed GCN5 acetyltransferase; inhibition, % at 15.6 µM; 0.17% of 350,000 active;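 active = every replicate shows inhibition of at least 40%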
ERAP1 inh: human ERAP1 aminopeptidase inhibitors, primary screen, biochemical, single point, plate reader. Endoplasmic reticulum aminopeptidase 1 (Homo sapiens), Q9NZ08. recombinant ERAP1, Leu-AMC fluorescence, 60 min. inhibition, % at 10.7 µM. 0.15% of 340,000 active;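 active = mean replicate inhibition of at least 30%, or all replicates individually reaching that 30% level; inactive = mean below 30% and not every replicate reaching it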
Target sequence (Q9NZ08 whole entry, looked up): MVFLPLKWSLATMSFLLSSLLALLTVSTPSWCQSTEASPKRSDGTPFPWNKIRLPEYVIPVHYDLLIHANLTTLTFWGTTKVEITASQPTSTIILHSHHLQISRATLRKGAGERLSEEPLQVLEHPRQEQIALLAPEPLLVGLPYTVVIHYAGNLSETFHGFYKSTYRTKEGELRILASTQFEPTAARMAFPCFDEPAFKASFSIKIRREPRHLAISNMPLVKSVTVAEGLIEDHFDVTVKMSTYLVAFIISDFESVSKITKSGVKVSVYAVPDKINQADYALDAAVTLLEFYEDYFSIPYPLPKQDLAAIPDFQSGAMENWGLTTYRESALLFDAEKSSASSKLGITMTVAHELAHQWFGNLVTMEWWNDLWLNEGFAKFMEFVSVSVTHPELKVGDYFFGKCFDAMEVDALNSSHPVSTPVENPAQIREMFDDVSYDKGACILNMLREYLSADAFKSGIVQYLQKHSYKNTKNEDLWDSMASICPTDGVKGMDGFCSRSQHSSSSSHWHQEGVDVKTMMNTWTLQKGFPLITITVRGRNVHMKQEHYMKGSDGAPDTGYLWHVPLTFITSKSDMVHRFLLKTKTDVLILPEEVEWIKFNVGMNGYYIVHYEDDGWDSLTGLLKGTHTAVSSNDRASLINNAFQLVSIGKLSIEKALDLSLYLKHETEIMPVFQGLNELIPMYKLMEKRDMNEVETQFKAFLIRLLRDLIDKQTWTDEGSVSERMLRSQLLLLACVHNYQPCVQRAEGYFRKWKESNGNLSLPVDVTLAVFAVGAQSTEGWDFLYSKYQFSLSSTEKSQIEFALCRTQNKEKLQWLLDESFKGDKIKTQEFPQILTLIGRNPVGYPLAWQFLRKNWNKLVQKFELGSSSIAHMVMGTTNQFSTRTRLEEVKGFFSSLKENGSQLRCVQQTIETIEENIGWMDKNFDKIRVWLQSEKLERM
Cneo AK release: Cryptococcus neoformans cell lysis inducers, primary screen, AK release luminescence, single concentration; lysis activity, % at 15 µM; C. neoformans lysis, adenylate kinase release luminescence, 4 h; normalised: neutral wells 0, clomiphene wells 100; AID 651654, 2012; 0.2% of 360,000 active;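 active = mean lysis activity across replicates of at least 80%, whatever share of replicates individually reach that level; inactive = mean lysis activity below 80%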
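Material: C. neoformans cells; Schedule: 4 h static compound exposure, 37 °C, read 1 h post-reagent; Measured by: adenylate kinase release luminescence; Read-out: signal increase indicating cell lysis; Controls: Clomiphene as positive lysis control.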
FGF22 binding-2: binders of human FGF22 protein, dose response, FGF22 synaptogenesis inhibitor project, biophysical, thermal shift, cherry-pick retest; recombinant FGF22 thermal shift, SYPRO orange fluorescence; thermal shift activity, °C (ΔTm) at 38 µM; 2% of 1,000 active; shares compounds with FGF22 binding-1;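 active = fitted rise in melting shift crosses a set limit at or below the top valid dose tested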
FGF22 TSA: binders of human FGF22 protein, dose response, FGF22 synaptogenesis inhibitor project, biophysical, thermal shift, dry powder. Tm shift (activity), % at 38 µM. AID 743017, 2013. shares compounds with FGF22 binding-1. 50 tested, under 10 active. Thermal shift assay, SYPRO orange, melting temperature shift;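 active = compounds whose fitted dose curve of melting temperature shift rises past a set threshold within the tested doses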
TSA no protein: compound-only thermal shift signal without protein, dose response, artefact control for FGF22 binder project, biochemical, cherry-picked samples, RT-PCR instrument | 2% of 1,000 active | AC50, µM (top dose mostly 38 µM) | AID 743019, 2013 | shares compounds with FGF22 binding-1 | compound-only SYPRO orange thermal shift counter-screen, no protein;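 active = rising signal whose fitted curve reaches the 0.54 level within the top valid dose, showing a melting point, actives reach about 13 µM in these data; inactive = the rest, including activity in the opposite direction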; note: value is where the raw curve crosses a fixed level and not half-maximal
Each line names hits and unclear results; the compound was inactive in the other large screens (follow-up assays come after a bar, where shown).

CCCN(C)C[C@@H]1OCCCC[C@@H](C)Oc2ccc(NC(=O)NC(C)C)cc2C(=O)N([C@@H](C)CO)C[C@@H]1C	FGF22 binding-1 1.4 | FGF22 binding-2 inactive | TSA no protein inactive
O=C(Nc1cc2c3c(c1)CC(=O)N3CCC2)c1c(F)cccc1F	none (no result: PGC1a acetyl inh, Cneo AK release)
COCCN(C(=O)c1ccc(N(C)S(=O)(=O)c2ccc(C)cc2)cc1)c1c(N)n(CC(C)C)c(=O)[nH]c1=O	none
COc1ccc(Nc2nc3ccc(OC)cc3s2)cc1	Ecoli rRNA inh -26, FGF22 binding-1 1.5 (no result: Cneo AK release) | FGF22 binding-2 inactive | FGF22 TSA inactive | TSA no protein inactive
COc1ccccc1/C=N/NC(=O)Cn1cnc([N+](=O)[O-])n1	none (no result: PGC1a acetyl inh, Cneo AK release)
CC(=O)Nc1ccc(S(=O)(=O)N2CCN(c3cc(C)ccc3C)CC2)cc1	none
CC(C)c1nnc(NC(=O)CCS(=O)(=O)Cc2ccccc2)s1	none (no result: PGC1a acetyl inh, Cneo AK release)
C[C@@H]1CN([C@@H](C)CO)S(=O)(=O)c2ccc(-c3ccncc3)cc2O[C@@H]1CN(C)C(=O)Nc1ccc(C(F)(F)F)cc1	FGF22 binding-1 1.5 | FGF22 binding-2 inactive | TSA no protein inactive
C/C=C/c1ccc2c(c1)O[C@H](CN(C)C(=O)Nc1cc(F)ccc1F)[C@@H](C)CN([C@H](C)CO)S2(=O)=O	none
CC(C)NC(=O)Nc1ccc2c(c1)C(=O)N([C@@H](C)CO)C[C@@H](C)[C@@H](CN(C)C(=O)Nc1ccccc1)OCCCC[C@@H](C)O2	FGF22 binding-1 28 (no result: ERAP1 inh) | FGF22 binding-2 inactive | TSA no protein inactive
COc1cccc(NC(=O)N(C)C[C@H]2Oc3cc(-c4ccccc4F)ccc3S(=O)(=O)N([C@H](C)CO)C[C@@H]2C)c1	FGF22 binding-1 1.4 | FGF22 binding-2 inactive | TSA no protein inactive
FC(F)(F)C1=NNC(c2ccc3ccccc3c2)=NN1	none (no result: PGC1a acetyl inh, Cneo AK release)
NC(=NCCc1c[nH]c2ccccc12)NS(=O)(=O)c1ccc(F)cc1	Ecoli rRNA inh -20, FGF22 binding-1 2.7 (no result: PGC1a acetyl inh, Cneo AK release) | FGF22 binding-2 inactive | TSA no protein inactive
CNC[C@H]1OCCCC[C@@H](C)Oc2ccc(NC(=O)Nc3ccc(C(F)(F)F)cc3)cc2C(=O)N([C@H](C)CO)C[C@@H]1C	FGF22 binding-1 7.0 | FGF22 binding-2 inactive | TSA no protein inactive
CCN1C(=O)C(CC(=O)Nc2ccc(F)cc2)N(Cc2ccc3c(c2)OCO3)C1=S (stereo unspecified)	FGF22 binding-1 2.9 (no result: Ecoli rRNA inh) | FGF22 binding-2 inactive | FGF22 TSA inactive | TSA no protein inactive
CCOCCCNC(=O)c1ccc(C2SCC(=O)N2Cc2ccccc2)cc1 (stereo unspecified)	none
CC(=O)Nc1cccc(C(=O)N/N=C/c2c[nH]c3ccccc23)c1	FGF22 binding-1 3.8 | FGF22 TSA inactive | TSA no protein inactive
COc1ccc(NC(=O)CC2C(=O)N(C)C(=S)N2CCc2ccc(F)cc2)cc1 (stereo unspecified)	none (no result: Ecoli rRNA inh)
NNc1nc(-c2ccccc2)c2cc(Br)ccc2n1	none
COCCNC(=O)c1cccc2c(-c3cnn(C)c3)coc12	FGF22 binding-1 2.4 (no result: HIV Env fusion) | FGF22 binding-2 inactive | TSA no protein inactive
COc1cccc(-c2nc(NC3CCCC3)c3ccccc3n2)c1O	none
CC(=O)Nc1cc(C(=O)N2CCc3ccccc3C2)ccc1Sc1ccc(Cl)cc1	none (no result: Cneo AK release)
COc1ccccc1NC(=O)c1ccc(NC(=O)COC(=O)c2ccc(O)cc2)cc1	FGF22 binding-1 1.7 (no result: HIV Env fusion) | FGF22 binding-2 inactive | TSA no protein inactive
COc1ccc(S(=O)(=O)Nc2ccc3c(c2)C(=O)N([C@@H](C)CO)C[C@@H](C)[C@@H](CN(C)C)OCCCC[C@@H](C)O3)cc1	FGF22 binding-1 2.1 | FGF22 binding-2 inactive | TSA no protein inactive
N#CCSc1n[nH]c2nc3c(c(=O)n12)C1(CCCCC1)Cc1ccccc1-3	FGF22 binding-1 1.9 | FGF22 binding-2 inactive | TSA no protein inactive
Cc1cc2oc(=O)cc(CN3CCN(c4ccccc4)CC3)c2cc1Cl	none
COCCN1CCN(Cc2nc(Cc3ccc(OC)c(OC)c3)no2)CC1	FGF22 binding-1 8.0 | FGF22 binding-2 inactive | TSA no protein inactive
Cc1ccc(NC(=O)c2ccc(OCc3c(C)noc3C)cc2)c(C)c1	FGF22 binding-1 1.6 (no result: HIV Env fusion) | TSA no protein inactive
CCc1ccc(C(=O)NNC(=O)c2cccc(N3C(=O)CCC3=O)c2)cc1	FGF22 binding-1 19 (no result: Cneo AK release) | FGF22 binding-2 inactive | TSA no protein inactive
C[C@@H]1CN([C@H](C)CO)C(=O)c2cccc(NS(=O)(=O)c3cccs3)c2O[C@H]1CN(C)Cc1ccccc1	none
O=[N+]([O-])c1ccc(N2CCN(CCOc3nonc3-c3ccccc3)CC2)c(Cl)c1	none (no result: HIV Env fusion)
COc1cccc(NC(=O)CN2CCN(S(=O)(=O)c3ccc(F)cc3)CC2)c1	FGF22 binding-1 28 (no result: HIV Env fusion) | FGF22 binding-2 inactive | TSA no protein inactive
CN(C)C(=O)C[C@H]1C[C@H]2c3cc(NC(=O)c4cccnc4)ccc3O[C@H]2[C@@H](CO)O1	none
O=C(Nc1nnc(C(F)(F)F)s1)c1ccc(Br)s1	FGF22 binding-1 2.0 | FGF22 binding-2 inactive | TSA no protein inactive
O=[N+]([O-])c1cc([N+](=O)[O-])c(Oc2cccc(Cl)c2Cl)cc1NN1CCCCC1	none
CSCC[C@H](NC(=O)c1cccs1)c1nnc2ccccn12	none
O=C(COc1ccc(S(=O)(=O)Nc2ccccc2)cc1)NCc1ccncc1	FGF22 binding-1 14.3 (no result: Cneo AK release) | FGF22 binding-2 inactive | TSA no protein inactive
CCCNC(=O)Nc1ccc2c(c1)C(=O)N(C)C[C@H](OC)[C@@H](C)CN(C(=O)c1ccccc1F)[C@H](C)CO2	FGF22 binding-1 1.7 (no result: ERAP1 inh) | FGF22 binding-2 inactive | TSA no protein inactive
CC(C)NC(=O)N(C)C[C@H]1OCCCC[C@H](C)Oc2ccc(N(C)C)cc2C(=O)N([C@H](C)CO)C[C@H]1C	FGF22 binding-1 209 (no result: Ecoli rRNA inh) | FGF22 binding-2 inactive | TSA no protein inactive

Screens: PubChem BioAssay, Broad Institute
